{"source": "ChEMBL document CHEMBL1275445", "about": "“Low beta-lactamase-negative ampicillin-resistant Haemophilus influenzae strains are best detected by testing amoxicillin susceptibility by the broth microdilution method” (2008)", "assay_type_in_all_cases": "functional", "key": {"[1]": {"tested_on": "Haemophilus influenzae", "assay": "Antibacterial activity against Beta-lactamase negative ampicillin-resistant Haemophilus influenzae isolate with SSN motif mutation after 20 to 24 hrs by broth microdilution method", "outline": "(§1)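 Broth microdilution per CLSI on clinical H. influenzae isolates genotyped by ftsI/blaTEM PCR and sequencing. Medium: Mueller-Hinton broth with HTM supplement and yeast extract (5%). Inoculum about 5 x 10^5 CFU/ml, confirmed by colony counts on chocolate agar. Incubation 35°C, 20 to 24 h, 5% CO2. MIC was the lowest concentration inhibiting growth. Amoxicillin-clavulanic acid tested at 2:1. β-lactamase status determined by nitrocefin test.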"}, "[2]": {"tested_on": "Haemophilus influenzae", "assay": "Antibacterial activity against Beta-lactamase negative ampicillin-resistant Haemophilus influenzae isolate with SSN motif mutation after 20 to 24 hrs by Etest method", "outline": "(§2)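 Etest on clinical H. influenzae isolates genotyped by ftsI/blaTEM sequencing. Overnight chocolate-agar colonies were suspended in saline to McFarland 0.5 and swabbed confluently onto 150-mm agar plates. Strips were placed radially, then plates incubated at 35°C in 5% CO2 for 20 to 24 h. MIC read where the inhibition ellipse meets the strip. Values rounded up to the next log2 step.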"}, "[3]": {"tested_on": "Haemophilus influenzae", "assay": "Antibacterial activity against Beta-lactamase negative ampicillin-resistant Haemophilus influenzae isolate with SSN motif mutation after 20 to 24 hrs by disk diffusion method using <=29 mm disk", "outline": "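Disk diffusion per CLSI on HTM base with HTM supplement and yeast extract (5%). Inoculum McFarland 0.5. Incubation 20 to 24 h at 35°C in 5% CO2. Cefixime disk 5 µg. Isolates genotyped for ftsI (SSN motif) by PCR and sequencing. Zone diameter measured.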"}, "[4]": {"tested_on": "Haemophilus influenzae", "assay": "Antibacterial activity against Beta-lactamase negative Haemophilus influenzae assessed as susceptible isolates after 20 to 24 hrs by broth microdilution method", "outline": "(§3)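 CLSI broth microdilution in Mueller-Hinton broth with HTM supplement and yeast extract (5%), inoculum about 5 x 10^5 CFU/ml (checked by colony counts on chocolate agar); 35°C, 20–24 h in 5% CO2. MIC = lowest concentration inhibiting growth; amoxicillin-clavulanic acid at 2:1. β-lactamase status by nitrocephin test.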"}, "[5]": {"tested_on": "Haemophilus influenzae", "assay": "Antibacterial activity against Beta-lactamase positive Haemophilus influenzae isolate harboring fst1 mutant gene after 20 to 24 hrs by Etest method in presence of clavulanic acid", "outline": "(§4)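 Etest on clinical H. influenzae isolates genotyped for ftsI and blaTEM by PCR and sequencing; β-lactamase status by nitrocefin chromogenic test. Colonies from overnight chocolate agar suspended in saline to McFarland 0.5, swabbed confluently onto 150-mm agar plates, strips placed radially; 35°C, 5% CO2, 20 to 24 h. MIC read where inhibition ellipse meets strip, rounded up to next log2 concentration.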"}, "[6]": {"tested_on": "Haemophilus influenzae", "assay": "Antibacterial activity against Beta-lactamase negative Haemophilus influenzae isolate harboring fst1 mutant gene after 20 to 24 hrs by broth microdilution method", "outline": "as §1"}, "[7]": {"tested_on": "Haemophilus influenzae", "assay": "Antibacterial activity against Beta-lactamase positive Haemophilus influenzae assessed as susceptible isolates after 20 to 24 hrs by Etest method", "outline": "(§5)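 Confluent swab of agar plates with saline suspension of overnight chocolate-agar colonies at McFarland 0.5; Etest strips placed radially; 35°C, 5% CO2, 20–24 h. MIC read where the inhibition ellipse meets the strip, rounded up to next log2 concentration. β-lactamase status by nitrocephin chromogenic cephalosporin test; genotype by ftsI/blaTEM sequencing.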"}, "[8]": {"tested_on": "Haemophilus influenzae", "assay": "Antibacterial activity against Beta-lactamase positive Haemophilus influenzae assessed as resistant isolates after 20 to 24 hrs by Etest method", "outline": "as §2"}, "[9]": {"tested_on": "Haemophilus influenzae", "assay": "Antibacterial activity against Beta-lactamase negative Haemophilus influenzae harboring fst1 mutant gene assessed as susceptible isolates after 20 to 24 hrs by Etest method", "outline": "as §2"}, "[10]": {"tested_on": "Haemophilus influenzae", "assay": "Antibacterial activity against Beta-lactamase positive Haemophilus influenzae isolate after 20 to 24 hrs by Etest method", "outline": "as §2"}, "[11]": {"tested_on": "Haemophilus influenzae", "assay": "Antibacterial activity against Beta-lactamase positive Haemophilus influenzae isolate harboring fst1 mutant gene after 20 to 24 hrs by Etest method", "outline": "as §2"}, "[12]": {"tested_on": "Haemophilus influenzae", "assay": "Antibacterial activity against Beta-lactamase positive Haemophilus influenzae isolate after 20 to 24 hrs by broth microdilution method", "outline": "as §3"}, "[13]": {"tested_on": "Haemophilus influenzae", "assay": "Antibacterial activity against Beta-lactamase negative Haemophilus influenzae isolate harboring fst1 mutant gene after 20 to 24 hrs by Etest method", "outline": "as §2"}, "[14]": {"tested_on": "Haemophilus influenzae", "assay": "Antibacterial activity against Beta-lactamase negative Haemophilus influenzae isolate after 20 to 24 hrs by Etest method", "outline": "as §2"}, "[15]": {"tested_on": "Haemophilus influenzae", "assay": "Antibacterial activity against Beta-lactamase negative Haemophilus influenzae isolate after 20 to 24 hrs by broth microdilution method", "outline": "as §1"}, "[16]": {"tested_on": "Haemophilus influenzae", "assay": "Antibacterial activity against Beta-lactamase positive Haemophilus influenzae isolate after 20 to 24 hrs by Etest method in presence of clavulanic acid", "outline": "as §4"}, "[17]": {"tested_on": "Haemophilus influenzae", "assay": "Antibacterial activity against Beta-lactamase negative Haemophilus influenzae harboring fst1 mutant gene assessed as susceptible isolates after 20 to 24 hrs by broth microdilution method", "outline": "as §1"}, "[18]": {"tested_on": "Haemophilus influenzae", "assay": "Antibacterial activity against Beta-lactamase positive Haemophilus influenzae isolate harboring fst1 mutant gene after 20 to 24 hrs by broth microdilution method in presence of clavulanic acid", "outline": "(§6)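 Broth microdilution per CLSI, with plates incubated in 5% CO2. Mueller-Hinton broth with HTM supplement and yeast extract (5%). Inoculum about 5 x 10^5 CFU/ml, checked by colony counts on chocolate agar. Amoxicillin-clavulanic acid at 2:1 ratio. 35°C, 20 to 24 h. MIC is the lowest concentration inhibiting growth. Isolates genotyped for ftsI/blaTEM by sequencing; β-lactamase by nitrocefin test.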"}, "[19]": {"tested_on": "Haemophilus influenzae", "assay": "Antibacterial activity against Beta-lactamase negative Haemophilus influenzae assessed as susceptible isolates after 20 to 24 hrs by Etest method", "outline": "as §5"}, "[20]": {"tested_on": "Haemophilus influenzae", "assay": "Antibacterial activity against Beta-lactamase positive Haemophilus influenzae isolate harboring fst1 mutant gene after 20 to 24 hrs by broth microdilution method", "outline": "as §1"}, "[21]": {"tested_on": "Haemophilus influenzae", "assay": "Antibacterial activity against Beta-lactamase negative Haemophilus influenzae isolate after 20 to 24 hrs by broth microdilution method in presence of clavulanic acid", "outline": "as §6"}, "[22]": {"tested_on": "Haemophilus influenzae", "assay": "Antibacterial activity against Beta-lactamase negative Haemophilus influenzae isolate after 20 to 24 hrs by Etest method in presence of clavulanic acid", "outline": "as §4"}, "[23]": {"tested_on": "Haemophilus influenzae", "assay": "Antibacterial activity against Beta-lactamase negative Haemophilus influenzae isolate harboring fst1 mutant gene after 20 to 24 hrs by broth microdilution method in presence of clavulanic acid", "outline": "as §6"}, "[24]": {"tested_on": "Haemophilus influenzae", "assay": "Antibacterial activity against Beta-lactamase positive Haemophilus influenzae assessed as susceptible isolates after 20 to 24 hrs by broth microdilution method", "outline": "as §1"}, "[25]": {"tested_on": "Haemophilus influenzae", "assay": "Antibacterial activity against Beta-lactamase negative Haemophilus influenzae harboring fst1 mutant gene assessed as resistant isolates after 20 to 24 hrs by broth microdilution method", "outline": "as §1"}, "[26]": {"tested_on": "Haemophilus influenzae", "assay": "Antibacterial activity against Beta-lactamase positive Haemophilus influenzae isolate after 20 to 24 hrs by broth microdilution method in presence of clavulanic acid", "outline": "as §6"}, "[27]": {"tested_on": "Haemophilus influenzae", "assay": "Antibacterial activity against Beta-lactamase negative Haemophilus influenzae isolate harboring fst1 mutant gene after 20 to 24 hrs by Etest method in presence of clavulanic acid", "outline": "as §4"}}}
{"compound": "C=CC1=C(C(=O)O)N2C(=O)[C@@H](NC(=O)/C(=N\\OCC(=O)O)c3csc(N)n3)[C@H]2SC1", "note": "[CEFIXIME]", "values": [{"measurement": "MIC", "setting": "[1]", "value": "≥ 0.5", "unit": "µg/mL"}, {"measurement": "MIC", "setting": "[2]", "value": "≥ 0.5", "unit": "µg/mL"}, {"measurement": "MIC", "setting": "[3]", "value": "≥ 0.5", "unit": "µg/mL"}]}
{"compound": "CC1(C)S[C@@H]2[C@H](NC(=O)[C@H](N)c3ccc(O)cc3)C(=O)N2[C@H]1C(=O)O", "note": "[AMOXICILLIN]", "values": [{"measurement": "Activity", "setting": "[4]", "value": 100, "unit": "%"}, {"measurement": "MIC", "setting": "[5]", "value": 0.5, "unit": "µg/mL"}, {"measurement": "MIC50", "setting": "[6]", "value": 2, "unit": "µg/mL"}, {"measurement": "MIC90", "setting": "[6]", "value": 4, "unit": "µg/mL"}, {"measurement": "Activity", "setting": "[7]", "value": 5, "unit": "%"}, {"measurement": "Activity", "setting": "[8]", "value": 85, "unit": "%"}, {"measurement": "Activity", "setting": "[9]", "value": 67.6, "unit": "%"}, {"measurement": "MIC50", "setting": "[10]", "value": 4, "unit": "µg/mL"}, {"measurement": "MIC90", "setting": "[10]", "value": 16, "unit": "µg/mL"}, {"measurement": "MIC50", "setting": "[11]", "value": 32, "unit": "µg/mL"}, {"measurement": "MIC90", "setting": "[11]", "value": 64, "unit": "µg/mL"}, {"measurement": "MIC50", "setting": "[12]", "value": "≥ 64", "unit": "µg/mL"}, {"measurement": "MIC90", "setting": "[12]", "value": "≥ 64", "unit": "µg/mL"}, {"measurement": "MIC50", "setting": "[13]", "value": 1, "unit": "µg/mL"}, {"measurement": "MIC90", "setting": "[13]", "value": 2, "unit": "µg/mL"}, {"measurement": "MIC50", "setting": "[14]", "value": 0.5, "unit": "µg/mL"}, {"measurement": "MIC90", "setting": "[14]", "value": 0.5, "unit": "µg/mL"}, {"measurement": "MIC", "setting": "[15]", "value": 0.5, "unit": "µg/mL"}, {"measurement": "MIC50", "setting": "[15]", "value": 0.5, "unit": "µg/mL"}, {"measurement": "MIC90", "setting": "[15]", "value": 0.5, "unit": "µg/mL"}, {"measurement": "MIC", "setting": "[16]", "value": 0.25, "unit": "µg/mL"}, {"measurement": "Activity", "setting": "[17]", "value": 20.6, "unit": "%"}, {"measurement": "MIC", "setting": "[18]", "value": 1, "unit": "µg/mL"}, {"measurement": "Activity", "setting": "[19]", "value": 100, "unit": "%"}, {"measurement": "MIC", "setting": "[20]", "value": "≥ 32", "unit": "µg/mL"}, {"measurement": "MIC", "setting": "[21]", "value": 0.5, "unit": "µg/mL"}, {"measurement": "MIC", "setting": "[22]", "value": 0.25, "unit": "µg/mL"}, {"measurement": "MIC", "setting": "[23]", "value": 0.5, "unit": "µg/mL"}, {"measurement": "Activity", "setting": "[24]", "value": 0, "unit": "%"}, {"measurement": "Activity", "setting": "[25]", "value": 35.3, "unit": "%"}, {"measurement": "MIC", "setting": "[26]", "value": 0.25, "unit": "µg/mL"}, {"measurement": "MIC", "setting": "[27]", "value": 0.25, "unit": "µg/mL"}]}
